Measurements gathered from unrelated publications.
Each line is one published result; the experiments were not run side by side.
Observed: metabolic stability
Host: human

CC[C@@H]1C=CC(=O)O[C@@H]1C[C@@H](OC)[C@H](C)[C@H](OC)[C@@H](C)Cc1ccc(F)cc1
half-life (liver microsomes): < 2.3 min

CC(C)(C)c1ccc(O)c(CN(Cc2cc(C(C)(C)C)ccc2O)C2CCC(NC(N)=O)CC2)c1 (stereo not shown)
half-life (liver microsomes; 1 µM; pH 7.4): 39.8 min

COc1ccc2nc3cc(Cl)ccc3c(Nc3cc(CN4CCCC4)c(O)c(CN4CCCC4)c3)c2n1
half-life (hepatocytes; 1 µM): 468 min

CCS(=O)(=O)Nc1ccc(OCCOCCOCCOCCOc2ccc(NS(=O)(=O)CC)cc2-c2cn(C)c(=O)c3ccccc23)c(-c2cn(C)c(=O)c3ccccc23)c1
half-life (liver microsomes): < 2.3 min

CNS(=O)(=O)Cc1ccc2[nH]cc(CCN(C)C)c2c1
half-life (hepatocytes; 5 µM): 448 min

Cc1ccc(S(=O)(=O)Nc2cccc(-c3nnn[nH]3)c2)cc1C
half-life (liver microsomes): 2 min

CCCCOC(=O)NS(=O)(=O)c1sc(CC(C)C)cc1-c1cccc2c1CN(C(C)=O)C2
half-life (liver microsomes; 1 µM; pH 7.4): 15 min

O=C(CC1Cc2ccccc2C1)N[C@H](CN1CCCC1)[C@H](O)c1ccc2c(c1)OCCO2
half-life (liver microsomes): 28 min

CCSC1CC(=O)C(C)(CCC(=O)Nc2c(O)ccc(C(=O)O)c2O)C2C3CC4CC12CC4(C)O3 (stereo not shown)
half-life (liver microsomes): 22 min

C/C=C/C[C@H](C)[C@@H](OC)[C@@H](C)[C@H](O)C[C@H]1OC(=O)C=C[C@H]1CC
half-life (liver microsomes): 6.7 min

O=C(N[C@H](Cc1c[nH]c2ccccc12)C(=O)Nc1ccncc1)c1ccc(-c2ccc(F)c(F)c2)cc1F
half-life (liver microsomes): 18 min

CC(C)NCC(O)COc1cccc2ccccc12 (stereo not shown)
half-life (liver microsomes; 1 µM; pH 7.4): 58.6 min

O=C(c1ccc(F)cc1)C1CCN(CCn2c(=O)[nH]c3ccccc3c2=O)CC1
half-life (liver microsomes): 38.8 min

NCc1ccccc1
half-life (hepatocytes; 5 µM): 76.3 min

CN1CCN(C(c2ccccc2)c2ccc(Cl)cc2)CC1 (racemic)
half-life (liver microsomes): > 100 min

CC(C)(C)C[C@@H]1N[C@@H](C(=O)N[C@H]2C[C@@](C)(O)C2)[C@H](c2cccc(Cl)c2F)[C@]12C(=O)Nc1cc(Cl)ccc12
half-life (liver microsomes): > 60 min

CCCCOC(=O)NS(=O)(=O)c1sc(CC(C)C)cc1-c1ccc2c(c1)CN(C(C)=O)CC2
half-life (liver microsomes; 1 µM; pH 7.4): 5.4 min

CCN(CC)CCNC(=O)c1c(C)[nH]c(/C=C2\C(=O)Nc3ccc(F)cc32)c1C
half-life (liver microsomes; 1 µM; pH 7.4): 37.4 min

CCN(CC)S(=O)(=O)c1ccc(S(=O)(=O)N2CCC[C@@H](C(=O)N3CCC(F)(F)CC3)C2)cc1
half-life (liver microsomes; 1.05 µM): 2.7 min

CCOC(=O)NS(=O)(=O)c1sc(CC(C)C)cc1-c1ccc2c(c1)CN(C(=O)OCC)C2
half-life (liver microsomes; 1 µM; pH 7.4): 2.3 min

CC(C)NCC(O)COc1cccc2ccccc12 (stereo not shown)
half-life (liver microsomes; 1 µM): 57.8 min

CCCCCCCc1c(C)nc2cc(OC)ccc2c1O
half-life (liver microsomes; 1 µM): 10.2 min

O=C(OC(C(F)(F)F)C(F)(F)F)N1CCc2ccccc2C1
half-life (liver microsomes): 21 min

COc1ccc2cc(C(=O)Nc3ccc4c(c3)CN(C3CCC(=O)NC3=O)C4=O)ccc2c1 (stereo not shown)
half-life (liver microsomes; 2 µM; 1 h): 3.8 min

O=S(=O)(Nc1cccc(-c2nnn[nH]2)c1)c1cc(Cl)c(Cl)cc1Cl
half-life (liver microsomes): 88 min

Cc1cccc(-n2ncc(Cl)c(Cl)c2=O)c1
half-life (liver microsomes): 6.6 min

CCCCOC(=O)NS(=O)(=O)c1sc(CC(C)C)cc1-c1ccc(OC(F)(F)F)c(Cn2ccnc2)c1
half-life (liver microsomes; 1 µM; pH 7.4): 10 min

O=C1CCN(C(=O)Nc2ccc(F)c(C(F)F)c2)[C@@H]2CCCC[C@H]12
half-life (liver microsomes): > 56 min
